According to ChEMBL document CHEMBL3244289, “Synthesis and antibacterial activity of 2'-substituted chelocardin analogues” (1979):
The source made the active and inactive calls. The calls are words filed in the database; no cut-off is given here.

Legend:
[1] = test system: Proteus mirabilis; experiment: Antibacterial activity against Proteus mirabilis by two-fold agar dilution method; assay type: functional
In short: (§1)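 MIC determined by twofold serial dilution in brain-heart infusion agar. Values are reported in µg/mL.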

[2] = test system: Streptococcus pyogenes; experiment: Antibacterial activity against Streptococcus pyogenes C-203 by two-fold agar dilution method; assay type: functional; in short: as §1
[3] = test system: Enterococcus; experiment: Antibacterial activity against Enterococcus 89 by two-fold agar dilution method; assay type: functional; in short: as §1
[4] = test system: Staphylococcus aureus; experiment: Antibacterial activity against Staphylococcus aureus 45 by two-fold agar dilution method; assay type: functional; in short: as §1
[5] = test system: Staphylococcus aureus; experiment: Antibacterial activity against Staphylococcus aureus Smith by two-fold agar dilution method; assay type: functional; in short: as §1
[6] = test system: Salmonella typhi; experiment: Antibacterial activity against Salmonella typhi by two-fold agar dilution method; assay type: functional, Salmonella enterica subsp. enterica serovar Typhi; conditions: Salmonella enterica
In short: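 MIC in µg/mL by twofold serial agar dilution on brain-heart infusion agar.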

[7] = test system: Klebsiella pneumoniae; experiment: Antibacterial activity against Klebsiella pneumoniae 8045 by two-fold agar dilution method; assay type: functional; in short: as §1
[8] = test system: Escherichia coli; experiment: Antibacterial activity against Escherichia coli Juhl by two-fold agar dilution method; assay type: functional; in short: as §1
[9] = test system: Pasteurella multocida; experiment: Antibacterial activity against Pasteurella multocida 10544 by two-fold agar dilution method; assay type: functional; in short: as §1
[10] = test system: Proteus vulgaris; experiment: Antibacterial activity against Proteus vulgaris by two-fold agar dilution method; assay type: functional; in short: as §1
[11] = test system: Pseudomonas aeruginosa; experiment: Antibacterial activity against Pseudomonas aeruginosa by two-fold agar dilution method; assay type: functional, organism-based; in short: as §1

| Structure (SMILES) | MIC [1] [µg/mL] | MIC [2] [µg/mL] | MIC [3] [µg/mL] | MIC [4] [µg/mL] | MIC [5] [µg/mL] | MIC [6] [µg/mL] | MIC [7] [µg/mL] | MIC [8] [µg/mL] | MIC [9] [µg/mL] | MIC [10] [µg/mL] | Activity [11] |
| --- | --- | --- | --- | --- | --- | --- | --- | --- | --- | --- | --- |
| C/C(=N\c1ccc(C)cc1)C1=C(O)[C@H](N)[C@@H]2Cc3c(c(O)c4c(O)c(C)ccc4c3C)C(=O)[C@]2(O)C1=O.Cl | 6.2 | 6.2 | 25 | 12.5 | 12.5 | 3.1 | 6.2 | 25 | 0.39 | 6.2 | inactive |
| C/C(=N\NC(=O)c1ccncc1)C1=C(O)[C@H](N)[C@@H]2Cc3c(c(O)c4c(O)c(C)ccc4c3C)C(=O)[C@]2(O)C1=O.Cl (stereo in doubt) | 12.5 | 12.5 | 50 | 50 | 50 | 12.5 | 12.5 | 50 | 6.2 | 12.5 | inactive |
| C/C(=N\NC(N)=O)C1=C(O)[C@H](N)[C@@H]2Cc3c(c(O)c4c(O)c(C)ccc4c3C)C(=O)[C@]2(O)C1=O.Cl | 25 | 25 | 50 | 25 | 25 | 6.2 | 12.5 | 25 | 1.56 | 12.5 | inactive |
| C/C(=N\NC(=O)c1ccccc1O)C1=C(O)[C@H](N)[C@@H]2Cc3c(c(O)c4c(O)c(C)ccc4c3C)C(=O)[C@]2(O)C1=O.Cl | > 100 | > 100 | > 100 | > 100 | > 100 | > 100 | > 100 | > 100 | 25 | > 100 | inactive |
| C/C(=N\NC(=O)Cc1ccccc1)C1=C(O)[C@H](N)[C@@H]2Cc3c(c(O)c4c(O)c(C)ccc4c3C)C(=O)[C@]2(O)C1=O.Cl | 12.5 | 12.5 | 50 | 25 | 25 | 12.5 | 6.2 | 50 | 6.2 | 12.5 | inactive |
| C/C(=N\NC(=O)c1cccnc1)C1=C(O)[C@H](N)[C@@H]2Cc3c(c(O)c4c(O)c(C)ccc4c3C)C(=O)[C@]2(O)C1=O.Cl | > 100 | 100 | > 100 | > 100 | > 100 | 100 | 100 | 100 | 12.5 | > 100 | inactive |
| C/C(=N\c1ccc(O)cc1)C1=C(O)[C@H](N)[C@@H]2Cc3c(c(O)c4c(O)c(C)ccc4c3C)C(=O)[C@]2(O)C1=O.Cl | 6.2 | 12.5 | 25 | 12.5 | 12.5 | 6.2 | 3.1 | 50 | 0.78 | 3.1 | inactive |
| CCCC(=O)N/N=C(\C)C1=C(O)[C@H](N)[C@@H]2Cc3c(c(O)c4c(O)c(C)ccc4c3C)C(=O)[C@]2(O)C1=O.Cl | 12.5 | 25 | 50 | 50 | 50 | 12.5 | 12.5 | 50 | 1.56 | 12.5 | inactive |
| C/C(=N\NC(=O)c1ccc(O)cc1)C1=C(O)[C@H](N)[C@@H]2Cc3c(c(O)c4c(O)c(C)ccc4c3C)C(=O)[C@]2(O)C1=O.Cl (stereo in doubt) | 12.5 | 50 | 100 | 50 | 50 | 25 | 25 | 50 | 3.1 | 12.5 | inactive |
| C/C(=N\Nc1ccccc1)C1=C(O)[C@H](N)[C@@H]2Cc3c(c(O)c4c(O)c(C)ccc4c3C)C(=O)[C@]2(O)C1=O.Cl | 50 | 6.2 | 12.5 | 6.2 | 6.2 | 25 | 12.5 | 50 | 0.78 | 50 | inactive |
| C/C(=N\NC(=O)CC#N)C1=C(O)[C@H](N)[C@@H]2Cc3c(c(O)c4c(O)c(C)ccc4c3C)C(=O)[C@]2(O)C1=O.Cl | 12.5 | 50 | 50 | 50 | 50 | 12.5 | 12.5 | 50 | 1.56 | 12.5 | inactive |
| C/C(=N\NC(=O)Nc1ccccc1Cl)C1=C(O)[C@H](N)[C@@H]2Cc3c(c(O)c4c(O)c(C)ccc4c3C)C(=O)[C@]2(O)C1=O.Cl | 50 | 25 | 100 | 100 | 50 | 50 | 50 | 100 | 6.2 | 50 | inactive |
| C/C(=N\c1ccc(Br)cc1)C1=C(O)[C@H](N)[C@@H]2Cc3c(c(O)c4c(O)c(C)ccc4c3C)C(=O)[C@]2(O)C1=O.Cl | 6.2 | 12.5 | 25 | 12.5 | 12.5 | 3.1 | 3.1 | 25 | 0.39 | 6.2 | inactive |
| C=CCNC(=O)N/N=C(\C)C1=C(O)[C@H](N)[C@@H]2Cc3c(c(O)c4c(O)c(C)ccc4c3C)C(=O)[C@]2(O)C1=O.Cl | 6.2 | 12.5 | 50 | 25 | 25 | 12.5 | 6.2 | 25 | 0.78 | 12.5 | inactive |
| C/C(=N\NC(=O)c1ccc(N)cc1)C1=C(O)[C@H](N)[C@@H]2Cc3c(c(O)c4c(O)c(C)ccc4c3C)C(=O)[C@]2(O)C1=O.Cl (stereo in doubt) | 12.5 | 25 | 50 | 50 | 50 | 12.5 | 12.5 | 50 | 1.56 | 12.5 | inactive |
| COc1ccc(C(=O)N/N=C(\C)C2=C(O)[C@H](N)[C@@H]3Cc4c(c(O)c5c(O)c(C)ccc5c4C)C(=O)[C@]3(O)C2=O)cc1.Cl (stereo in doubt) | 25 | 50 | > 100 | 100 | 100 | 25 | 50 | 100 | 3.1 | 25 | inactive |
| C/C(=N\NCCN(C)C)C1=C(O)[C@H](N)[C@@H]2Cc3c(c(O)c4c(O)c(C)ccc4c3C)C(=O)[C@]2(O)C1=O.Cl | 25 | 50 | 100 | 50 | 50 | 25 | 25 | 50 | 3.1 | 25 | inactive |
| C/C(=N\N1CCOCC1)C1=C(O)[C@H](N)[C@@H]2Cc3c(c(O)c4c(O)c(C)ccc4c3C)C(=O)[C@]2(O)C1=O.Cl | 12.5 | 12.5 | 12.5 | 12.5 | 12.5 | 3.1 | 6.2 | 25 | 0.78 | 6.2 | inactive |
| C/C(=N\c1ccc(Cl)cc1)C1=C(O)[C@H](N)[C@@H]2Cc3c(c(O)c4c(O)c(C)ccc4c3C)C(=O)[C@]2(O)C1=O.Cl | 3.1 | 6.2 | 25 | 6.2 | 6.2 | 3.1 | 3.1 | 25 | 0.39 | 1.56 | inactive |
| C/C(=N\c1ccc(C(=O)O)cc1)C1=C(O)[C@H](N)[C@@H]2Cc3c(c(O)c4c(O)c(C)ccc4c3C)C(=O)[C@]2(O)C1=O.Cl | 3.1 | 3.1 | 6.2 | 6.2 | 3.1 | 1.5 | 1.56 | 6.2 | 0.39 | 1.56 | inactive |
| C/C(=N\NC(=O)c1ccco1)C1=C(O)[C@H](N)[C@@H]2Cc3c(c(O)c4c(O)c(C)ccc4c3C)C(=O)[C@]2(O)C1=O.Cl (stereo in doubt) | 50 | 50 | > 100 | > 100 | > 100 | 25 | 50 | > 100 | 3.1 | 50 | inactive |
| C/C(=N\c1ccc(CC(=O)O)cc1)C1=C(O)[C@H](N)[C@@H]2Cc3c(c(O)c4c(O)c(C)ccc4c3C)C(=O)[C@]2(O)C1=O.Cl | 3.1 | 3.1 | 12.5 | 6.2 | 6.2 | 1.5 | 1.56 | 6.2 | 0.39 | 1.56 | inactive |
| C/C(=N\c1ccccc1)C1=C(O)[C@H](N)[C@@H]2Cc3c(c(O)c4c(O)c(C)ccc4c3C)C(=O)[C@]2(O)C1=O.Cl | 6.2 | 12.5 | 25 | 12.5 | 12.5 | 6.2 | 12.5 | 25 | 1.56 | 6.2 | inactive |
